# Reference: PubChem BioAssay
# Calls of active or inactive are those of the source.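 Rule for the calls, unless noted: active = Her2 level under about 52% in both replicate screens, with viability over 70% of control (limit read from the data); inconclusive = Her2 under the limit in one screen only, or viability under 70%; inactive = Her2 level above the set limit.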
# Tests used:
# [1] = reducers of endogenous Her2 protein level, primary screen, SKBR3 breast tumor cells, AlphaScreen, ATP viability (AID 461); details: 18-24 h, measured here: SKBR3 viability, ATP luminescence, at 10 µM;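 for Her2 level: lower value means less Her2 protein in the cells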;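 for viability: percent of carrier control wells set as 100% viability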
# [2] = target: Receptor tyrosine-protein kinase erbB-2 (Homo sapiens) (UniProt P04626); test: as above; details: 18-24 h, at 10 µM, stronger effect = lower value
# Sequence of Receptor tyrosine-protein kinase erbB-2 (Homo sapiens) (P04626 whole entry, looked up): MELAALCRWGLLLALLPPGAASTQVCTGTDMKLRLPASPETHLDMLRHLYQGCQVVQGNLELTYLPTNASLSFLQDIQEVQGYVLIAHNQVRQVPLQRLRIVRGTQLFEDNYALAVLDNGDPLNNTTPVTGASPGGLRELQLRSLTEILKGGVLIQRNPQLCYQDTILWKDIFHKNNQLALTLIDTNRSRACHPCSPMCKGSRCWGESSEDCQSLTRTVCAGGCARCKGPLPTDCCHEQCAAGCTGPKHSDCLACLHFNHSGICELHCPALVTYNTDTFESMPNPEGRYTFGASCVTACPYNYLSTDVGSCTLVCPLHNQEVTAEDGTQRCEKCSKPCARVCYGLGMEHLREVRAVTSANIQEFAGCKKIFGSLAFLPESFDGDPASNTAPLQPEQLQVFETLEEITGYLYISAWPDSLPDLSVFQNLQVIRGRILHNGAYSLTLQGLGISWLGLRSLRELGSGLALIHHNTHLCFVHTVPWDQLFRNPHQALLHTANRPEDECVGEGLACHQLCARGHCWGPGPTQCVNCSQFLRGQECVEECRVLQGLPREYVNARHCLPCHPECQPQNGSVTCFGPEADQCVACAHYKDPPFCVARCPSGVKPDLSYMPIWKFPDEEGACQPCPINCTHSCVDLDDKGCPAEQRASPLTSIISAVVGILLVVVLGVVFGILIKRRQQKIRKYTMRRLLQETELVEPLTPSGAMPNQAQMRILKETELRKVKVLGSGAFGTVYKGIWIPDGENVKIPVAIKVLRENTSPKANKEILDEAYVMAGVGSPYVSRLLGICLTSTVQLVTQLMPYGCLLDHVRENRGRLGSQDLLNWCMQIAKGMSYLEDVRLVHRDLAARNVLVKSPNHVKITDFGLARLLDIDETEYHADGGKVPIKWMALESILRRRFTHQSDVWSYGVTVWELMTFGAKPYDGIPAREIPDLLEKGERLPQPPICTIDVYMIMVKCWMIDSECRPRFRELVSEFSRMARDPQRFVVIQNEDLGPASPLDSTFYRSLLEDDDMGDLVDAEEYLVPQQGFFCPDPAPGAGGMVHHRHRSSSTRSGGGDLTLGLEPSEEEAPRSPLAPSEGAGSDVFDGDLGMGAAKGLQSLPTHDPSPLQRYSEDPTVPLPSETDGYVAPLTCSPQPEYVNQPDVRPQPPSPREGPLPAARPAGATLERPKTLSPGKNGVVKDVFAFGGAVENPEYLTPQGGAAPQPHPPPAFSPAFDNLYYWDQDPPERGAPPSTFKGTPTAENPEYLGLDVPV
# [3] = SK-BR-3 cell growth inhibitors, pilot screen, 24 h, human (AID 572;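 active = viability at or below 10% of carrier control in both of two separate runs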;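 note: compound exposure lasted between 18 and 24 h rather than exactly 24 h; 100% = carrier-treated control wells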); details: SK-BR-3 viability, CellTiter-Glo luminescence, at 10 µM, stronger effect = lower value
# [4] = HUVEC growth inhibition – cell-based, human, primary screen (AID 575;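 active = viability at or below 30% in both replicate assays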;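 note: 100% = median of untreated cell wells with 0.1% DMSO on each plate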); details: HUVEC proliferation, CellTiter-Glo luminescence, 72 h; at 10 µM; stronger effect = lower value
# In short: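 System: primary human umbilical vein endothelial cells; Quantity: 1250 endothelial cells in each well; Buffer or medium: supplemented EBM, 2% fetal bovine serum; Doses: one dose, 10 µM final, 0.1% DMSO; Incubation: 72 h compound incubation; Technique: ATP-based CellTiter-Glo luminescent read; Evaluation: percent of median DMSO-control luminescence; Controls: vehicle and MePR control wells.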
# [5] = growth inhibitors of H69AR lung tumor, primary screen, human, duplicate replicates (AID 580;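 active = viability at or under a set limit in both replicates, limit being median viability minus 3 SD, cut at about 48% in these data, passing the limit was not always enough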;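 note: 100% = mean luminescence of untreated wells and 0% = no signal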); details: H69AR lung tumor cells viability, ATP luminescence, 72 h; at 10 µM; stronger effect = lower value
# [6] = reversal of MRP1-mediated doxorubicin resistance, pilot screen, H69AR cells, doxorubicin co-treatment (AID 601;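 active = viability loss from added drug above about 55%, and viability with drug at most 40%, in both replicates, limit read from the data, passing the limit was not always enough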); details: CellTiter-Glo, 72 h, at 10 µM; for differential viability (reversal): stronger effect = higher value
# [7] = 384-well plate pilot, post-Golgi transport modulator project, inhibition of yeast transport mutant growth (AID 636; in the data active = inhibition above about 31%); details: absorbance 615 nm, about 18 h, stronger effect = higher value
# [8] = growth suppression of yeast trafficking mutant, preliminary HTS, modulators of trafficking downstream of Golgi apparatus project, 1536-format plate, OD 615 nm (AID 637; in the data active = inhibition above about 30%); details: yeast transport mutant growth, absorbance 615 nm, 18 h; stronger effect = higher value
# [9] = H69AR cells + 2 uM doxorubicin, measured here: viability with 2 uM doxorubicin, stronger effect = lower value
# [10] = H69AR cells, compound alone cytotoxicity
SMILES,viability [1],Her2 level [2],viability [3],viability [4],viability [5],differential viability (reversal) ([6]; H69AR cells + 2 uM doxorubicin),"viability [6, 9]","viability [6, 10]",inhibition [7],inhibition [8]
CCOC(=O)N1CCN(C(=O)c2ccc(N3C(=O)CCC3=O)cc2)CC1,110%,110% (inactive),110% (inactive),104% (inactive),105% (inactive),17.4% (inactive),87.6%,105%,-7.03% (inactive),-9.83% (inactive)
O=C(Nc1ccc2c(c1)OCO2)c1ccc(Br)c(S(=O)(=O)N2CCCC2)c1,98.5%,80.5% (inactive),98.5% (inactive),58% (inactive),94% (inactive),1.82% (inactive),92.2%,94%,-1.32% (inactive),-0.16% (inactive)
Cc1ccc(CNC(=O)CCCn2c(=O)c3ccccc3n(CC(=O)NCc3ccco3)c2=O)cc1,90.5%,144% (inactive),90.5% (inactive),104% (inactive),89.6% (inactive),-1.43% (inactive),91%,89.6%,2.76% (inactive),12.6% (inactive)
CCOC(=O)c1c(C)n(C)c2ccc(O)c(S(=O)(=O)c3ccccc3)c12,91.5%,80.5% (inactive),91.5% (inactive),103% (inactive),87.9% (inactive),-1.07% (inactive),88.9%,87.9%,-6.4% (inactive),-1.31% (inactive)
COc1ccc(CCNS(=O)(=O)c2ccc3c(c2)CCN3C(=O)CCC(=O)O)cc1OC,104%,89% (inactive),104% (inactive),88.6% (inactive),94.1% (inactive),4.3% (inactive),89.8%,94.1%,-2.37% (inactive),-4.91% (inactive)
c1ccc2c(c1)nc(-c1ccncc1)n1nnnc21,96.5%,99.5% (inactive),96.5% (inactive),93.5% (inactive),93.2% (inactive),8.75% (inactive),84.4%,93.2%,-6% (inactive),-0.16% (inactive)
CC(C)n1c(=NC(=O)c2ccco2)c(C#N)cc2c(=O)n3ccccc3cc21,100%,106% (inactive),100% (inactive),84.1% (inactive),6.44% (active),4.01% (inactive),2.43%,6.44%,3.16% (inactive),-6.61% (inactive)
CC(=O)Nc1ccc(NS(=O)(=O)c2ccc(Cl)c(C(=O)O)c2)cc1,106%,108% (inactive),106% (inactive),100% (inactive),103% (inactive),9.96% (inactive),92.8%,103%,-4.61% (inactive),-3.17% (inactive)
CC(C)(C)NC(=O)C(c1ccco1)N(C(=O)Cn1nnc(-c2ccc(F)cc2)n1)c1ccccc1 (stereo not given),89.5%,80% (inactive),89.5% (inactive),101% (inactive),102% (inactive),3.25% (inactive),98.4%,102%,-0.92% (inactive),0% (inactive)
COc1ccc(NC(=O)C23CCC(C)(C(=O)C2)C3(C)C)cc1 (stereo not given),92.5%,102% (inactive),92.5% (inactive),105% (inactive),102% (inactive),2.21% (inactive),99.3%,102%,-1.07% (inactive),0.48% (inactive)
COc1ccccc1C(=O)N1CCCC(c2nc(-c3cc(OC)c(OC)c(OC)c3)no2)C1 (stereo not given),120%,90% (inactive),120% (inactive),99.4% (inactive),78.8% (inactive),23.2% (inactive),55.6%,78.8%,-6.71% (inactive),7.3% (inactive)
CCOC(=O)N1CCN(Cc2ccccc2F)CC1,102%,81% (inactive),102% (inactive),98.1% (inactive),85% (inactive),-2.15% (inactive),87.2%,85%,-7.33% (inactive),2.3% (inactive)
CC(C)(C)c1cc(NS(=O)(=O)c2ccc3c(c2)OCCO3)on1,131%,88% (inactive),131% (inactive),98.1% (inactive),89.6% (inactive),-3.41% (inactive),93%,89.6%,-1.3% (inactive),5.24% (inactive)
CCOc1ccc2c(c1)n(CO)c(=S)n2CO,107%,74% (inactive),107% (inactive),83.6% (inactive),89.6% (inactive),2.06% (inactive),87.5%,89.6%,-2.53% (inactive),0.81% (inactive)
O=C(CSc1nnc(-c2cccs2)o1)NCC1CN(Cc2ccccc2)CCO1 (stereo not given),99.5%,90.5% (inactive),99.5% (inactive),106% (inactive),85.1% (inactive),-13.7% (inactive),98.8%,85.1%,-1.69% (inactive),-1.9% (inactive)
CC(C)CCNC(=O)C(c1ccco1)N(CC1CCCO1)C(=O)Cn1nnc2ccccc21 (stereo not given),100%,100% (inactive),100% (inactive),101% (inactive),94.4% (inactive),1.64% (inactive),92.8%,94.4%,-0.67% (inactive),-0.16% (inactive)
Cn1c2c(c(=O)[nH]c1=O)C(NC(=O)c1ccco1)(C(F)(F)F)C(=O)N2 (stereo not given),112%,118% (inactive),112% (inactive),93.3% (inactive),96.5% (inactive),4.25% (inactive),92.3%,96.5%,-1.45% (inactive),0.66% (inactive)
O=C(Nc1ccc(SC(F)F)cc1)c1ccc2nccnc2c1,91.5%,77.5% (inactive),91.5% (inactive),67% (inactive),92.1% (inactive),2.67% (inactive),89.4%,92.1%,-2.53% (inactive),-2.54% (inactive)
Cc1cc(=O)[nH]c(SCC(=O)NCc2ccco2)n1,95%,106% (inactive),95% (inactive),88.6% (inactive),94.6% (inactive),-5.85% (inactive),100%,94.6%,-5.48% (inactive),-2.38% (inactive)
CCOC(=O)C1=C(CSc2nc(C)cc(C)c2C#N)OC(N)=C(C#N)C1c1cccs1 (stereo not given),108%,85.5% (inactive),108% (inactive),78.5% (inactive),83.1% (inactive),8.64% (inactive),74.5%,83.1%,-5.33% (inactive),0.16% (inactive)
COc1ccc(C(=O)Nn2c(SCC(=O)NCC3CCCO3)nc3ccccc3c2=O)cc1 (stereo not given),92.5%,95% (inactive),92.5% (inactive),76.8% (inactive),83.8% (inactive),9.29% (inactive),74.5%,83.8%,-6.53% (inactive),-0.81% (inactive)
COc1cc(OC)cc(-c2nc3nc(C)c(CCC(=O)O)c(C)n3n2)c1,106%,81.5% (inactive),106% (inactive),80.1% (inactive),91.5% (inactive),7.47% (inactive),84%,91.5%,-4.08% (inactive),0.18% (inactive)
COc1ccc(C)cc1NC(=O)CN1CCN(S(=O)(=O)c2ccc(Cl)cc2)CC1,81.5%,87% (inactive),81.5% (inactive),74.7% (inactive),82.6% (inactive),25.3% (inactive),57.3%,82.6%,-3.55% (inactive),-2.17% (inactive)
Brc1ccc(C2=Nn3c(nnc3-c3ccncc3)SC2)cc1,94.5%,79.5% (inactive),94.5% (inactive),82.8% (inactive),77.1% (inactive),-14.3% (inactive),91.4%,77.1%,-2.89% (inactive),-0.36% (inactive)
CC(C)(C)c1ccc(OCC(=O)O)cc1,102%,96.5% (inactive),102% (inactive),108% (inactive),104% (inactive),13.4% (inactive),91%,104%,-5.73% (inactive),8.69% (inactive)
CCOc1ccc(OCC)c(NC(=O)C2CCN(S(=O)(=O)c3cnc[nH]3)CC2)c1,95.5%,99% (inactive),95.5% (inactive),96.2% (inactive),111% (inactive),11.1% (inactive),100%,111%,-2.37% (inactive),-2.74% (inactive)
CCOC(=O)C1=C(N)OC2=C(C(=O)CC(C)(C)C2)C1c1ccoc1 (stereo not given),80%,107% (inactive),80% (inactive),112% (inactive),96.3% (inactive),8.7% (inactive),87.7%,96.3%,-5.53% (inactive),-8.33% (inactive)
Clc1ccccc1OCCCCn1ccnc1,95%,114% (inactive),95% (inactive),95.9% (inactive),83.7% (inactive),11.4% (inactive),72.3%,83.7%,2.34% (inactive),-4.33% (inactive)
